# Assays:
# NCI-H292 = assay: Cytotoxicity against human NCI-H292 cells after 72 hrs by MTT assay; assay type: functional, cell-based; conditions: NCI-H292, 72 h
# Summary of the method: (§1)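 Metastatic human NSCLC lines H292 and H460, obtained from ATCC, were tested for viability by MTT assay following a previously published protocol. Cisplatin and doxorubicin served as positive controls. IC50 values are reported.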
# NCI-H460 = assay: Cytotoxicity against human NCI-H460 cells after 72 hrs by MTT assay; assay type: functional, cell-based; conditions: NCI-H460, 72 h; summary of the method: as §1
structure (smiles),measurement,setting,value
C/C=C(/C)C(=O)OC[C@H]1C2=C(C[C@H]3[C@H]4C5=C(C[C@@H]([C@H](C#N)N13)N4C)C(=O)C(C)=C(OC)C5=O)C(=O)C(C)=C(OC)C2=O [RENIERAMYCIN M],IC50,NCI-H292,24 nM
same,IC50,NCI-H460,6.5 nM
C/C=C(/C)C(=O)OC[C@H]1c2c(O)c(OC)c(C)c(OC(=O)c3ccccn3)c2C[C@H]2[C@H]3C4=C(C[C@H]([C@H](C#N)N12)N3C)C(=O)C(C)=C(OC)C4=O,IC50,NCI-H292,103 nM
same,IC50,NCI-H460,26 nM
C/C=C(/C)C(=O)OC[C@H]1c2c(O)c(OC)c(C)c(OC(=O)CNC(=O)OC(C)(C)C)c2C[C@H]2[C@H]3C4=C(C[C@H]([C@H](C#N)N12)N3C)C(=O)C(C)=C(OC)C4=O,IC50,NCI-H292,10 nM
same,IC50,NCI-H460,6 nM
C/C=C(/C)C(=O)OC[C@H]1c2c(O)c(OC)c(C)c(OC=O)c2C[C@H]2[C@H]3C4=C(C[C@H]([C@H](C#N)N12)N3C)C(=O)C(C)=C(OC)C4=O,IC50,NCI-H292,12 nM
same,IC50,NCI-H460,9.7 nM
C/C=C(/C)C(=O)OC[C@H]1c2c(O)c(OC)c(C)c(OC(=O)c3ccc(-c4ccccc4)cc3)c2C[C@H]2[C@H]3C4=C(C[C@H]([C@H](C#N)N12)N3C)C(=O)C(C)=C(OC)C4=O,IC50,NCI-H292,71 nM
same,IC50,NCI-H460,54 nM
C/C=C(/C)C(=O)OC[C@H]1c2c(O)c(OC)c(C)c(OC(=O)[C@H](C)NC(=O)OC(C)(C)C)c2C[C@H]2[C@H]3C4=C(C[C@H]([C@H](C#N)N12)N3C)C(=O)C(C)=C(OC)C4=O,IC50,NCI-H292,24 nM
same,IC50,NCI-H460,16 nM
C/C=C(/C)C(=O)OC[C@H]1c2c(O)c(OC)c(C)c(OC(=O)CC)c2C[C@H]2[C@H]3C4=C(C[C@H]([C@H](C#N)N12)N3C)C(=O)C(C)=C(OC)C4=O,IC50,NCI-H292,2.3 nM
same,IC50,NCI-H460,5.1 nM
C/C=C(/C)C(=O)OC[C@H]1c2c(O)c(OC)c(C)c(OC(=O)CCCCC)c2C[C@H]2[C@H]3C4=C(C[C@H]([C@H](C#N)N12)N3C)C(=O)C(C)=C(OC)C4=O,IC50,NCI-H292,16 nM
same,IC50,NCI-H460,15 nM
C/C=C(/C)C(=O)OC[C@H]1c2c(O)c(OC)c(C)c(OC(=O)c3cnc4ccccc4c3)c2C[C@H]2[C@H]3C4=C(C[C@H]([C@H](C#N)N12)N3C)C(=O)C(C)=C(OC)C4=O,IC50,NCI-H292,111 nM
same,IC50,NCI-H460,22 nM
C/C=C(/C)C(=O)OC[C@H]1c2c(O)c(OC)c(C)c(OC(=O)c3ccncc3)c2C[C@H]2[C@H]3C4=C(C[C@H]([C@H](C#N)N12)N3C)C(=O)C(C)=C(OC)C4=O,IC50,NCI-H292,20 nM
same,IC50,NCI-H460,11 nM
COC1=C(C)C(=O)C2=C(C1=O)[C@@H]1[C@@H]3CC4=C(C(=O)C(OC)=C(C)C4=O)[C@H](CO)N3[C@@H](C#N)[C@@H](C2)N1C,IC50,NCI-H292,217 nM
same,IC50,NCI-H460,164 nM
C/C=C(/C)C(=O)OC[C@H]1c2c(c(O)c(C)c3c2OCO3)C[C@H]2[C@H]3C4=C(C[C@H]([C@H](C#N)N12)N3C)C(=O)C(C)=C(OC)C4=O,IC50,NCI-H292,61 nM
same,IC50,NCI-H460,36 nM
C/C=C(/C)C(=O)OC[C@H]1c2c(c(OC(C)=O)c(C)c(OC)c2OC(C)=O)C[C@H]2[C@H]3C4=C(C[C@H]([C@H](C#N)N12)N3C)C(=O)C(C)=C(OC)C4=O,IC50,NCI-H292,28 nM
same,IC50,NCI-H460,25 nM
C/C=C(/C)C(=O)OC[C@H]1c2c(O)c(OC)c(C)c(OC(=O)c3ccc(Br)cc3)c2C[C@H]2[C@H]3C4=C(C[C@H]([C@H](C#N)N12)N3C)C(=O)C(C)=C(OC)C4=O,IC50,NCI-H292,21 nM
same,IC50,NCI-H460,14 nM
C/C=C(/C)C(=O)OC[C@H]1c2c(O)c(OC)c(C)c(OC(=O)c3ccc4ncccc4c3)c2C[C@H]2[C@H]3C4=C(C[C@H]([C@H](C#N)N12)N3C)C(=O)C(C)=C(OC)C4=O,IC50,NCI-H292,54 nM
same,IC50,NCI-H460,45 nM
C/C=C(/C)C(=O)OC[C@H]1c2c(O)c(OC)c(C)c(OC(=O)/C=C/c3ccccc3)c2C[C@H]2[C@H]3C4=C(C[C@H]([C@H](C#N)N12)N3C)C(=O)C(C)=C(OC)C4=O,IC50,NCI-H292,12 nM
same,IC50,NCI-H460,11 nM
C/C=C(/C)C(=O)OC[C@H]1c2c(O)c(OC)c(C)c(OC(=O)/C=C/c3cccnc3)c2C[C@H]2[C@H]3C4=C(C[C@H]([C@H](C#N)N12)N3C)C(=O)C(C)=C(OC)C4=O,IC50,NCI-H292,57 nM
same,IC50,NCI-H460,52 nM
COc1cc2c(cc1O)CCN[C@]21CS[C@@H]2c3c(OC(C)=O)c(C)c4c(c3[C@H](COC1=O)N1[C@@H]2[C@H]2c3c(cc(C)c(OC)c3O)C[C@H]([C@@H]1C#N)N2C)OCO4,IC50,NCI-H292,1.6 nM
same,IC50,NCI-H460,1.2 nM
COc1cccc2c1C(=O)c1c(O)c3c(c(O)c1C2=O)C[C@@](O)(C(=O)CO)C[C@@H]3O[C@H]1C[C@H](N)[C@H](O)[C@H](C)O1 [DOXORUBICIN],IC50,NCI-H292,351 nM
same,IC50,NCI-H460,34 nM
C/C=C(/C)C(=O)OC[C@H]1c2c(O)c(OC)c(C)c(OC(=O)CCC)c2C[C@H]2[C@H]3C4=C(C[C@H]([C@H](C#N)N12)N3C)C(=O)C(C)=C(OC)C4=O,IC50,NCI-H292,6.7 nM
same,IC50,NCI-H460,5.6 nM
C/C=C(/C)C(=O)OC[C@H]1c2c(O)c(OC)c(C)c(O)c2C[C@H]2[C@H]3c4c(O)c(OC)c(C)c(O)c4C[C@H]([C@H](C#N)N12)N3C,IC50,NCI-H292,1.7 nM
same,IC50,NCI-H460,1.1 nM
C/C=C(/C)C(=O)OC[C@H]1c2c(O)c(OC)c(C)c(OC(=O)/C=C/c3ccc(F)cc3)c2C[C@H]2[C@H]3C4=C(C[C@H]([C@H](C#N)N12)N3C)C(=O)C(C)=C(OC)C4=O,IC50,NCI-H292,63 nM
same,IC50,NCI-H460,17 nM
C/C=C(/C)C(=O)OC[C@H]1c2c(O)c(OC)c(C)c(OC(C)=O)c2C[C@H]2[C@H]3C4=C(C[C@H]([C@H](C#N)N12)N3C)C(=O)C(C)=C(OC)C4=O,IC50,NCI-H292,3 nM
same,IC50,NCI-H460,3.6 nM
C/C=C(/C)C(=O)OC[C@H]1c2c(O)c(OC)c(C)c(OC(=O)CCCC)c2C[C@H]2[C@H]3C4=C(C[C@H]([C@H](C#N)N12)N3C)C(=O)C(C)=C(OC)C4=O,IC50,NCI-H292,36 nM
same,IC50,NCI-H460,26 nM
C/C=C(/C)C(=O)OC[C@H]1c2c(O)c(OC)c(C)c(OC(=O)OC)c2C[C@H]2[C@H]3C4=C(C[C@H]([C@H](C#N)N12)N3C)C(=O)C(C)=C(OC)C4=O,IC50,NCI-H292,11 nM
same,IC50,NCI-H460,14 nM
C/C=C(/C)C(=O)OC[C@H]1c2c(O)c(OC)c(C)c(OC(=O)c3cccnc3)c2C[C@H]2[C@H]3C4=C(C[C@H]([C@H](C#N)N12)N3C)C(=O)C(C)=C(OC)C4=O,IC50,NCI-H292,59 nM
same,IC50,NCI-H460,20 nM

# Reference: ChEMBL document CHEMBL4118046, “Chemistry of Renieramycins. 17. A New Generation of Renieramycins: Hydroquinone 5-O-Monoester Analogues of Renieramycin M as Potential Cytotoxic Agents against Non-Small-Cell Lung Cancer Cells” (J Nat Prod, 2017)
